From ChEMBL document CHEMBL1136700, “Identification of a broad-spectrum azasordarin with improved pharmacokinetic properties” (Bioorg Med Chem Lett, 2003)
In brackets after ≈: the same amount, converted by molar mass.

Assays:
Aspergillus fumigatus = assay: Minimum inhibitory concentration (MIC) to Aspergillus fumigatus after 48 hr; type: functional
How it was run: (§1)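 Antifungal susceptibility read visually; MIC taken as lowest drug concentration giving 90–100% inhibition of visible growth relative to drug-free controls, read over 48 h, or after 24 h where footnoted. Organisms: C. parapsilosis, C. albicans, Cryptococcus neoformans, C. glabrata, Aspergillus fumigatus, Aspergillus flavus.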

Cryptococcus neoformans = assay: Minimum inhibitory concentration against Cryptococcus neoformans after 48 hours; type: functional; how it was run: as §1
Candida parapsilosis = assay: Minimum inhibitory concentration (MIC) to Candida parapsilosis after 48 hr; type: functional; how it was run: as §1
Candida albicans = assay: Minimum inhibitory concentration (MIC) to Candida albicans after 48 hr; type: functional; how it was run: as §1
Aspergillus flavus = assay: Minimum inhibitory concentration (MIC) against Aspergillus flavus after 24 hours; type: functional; how it was run: as §1
Nakaseomyces glabratus = assay: Minimum inhibitory concentration (MIC) to Candida glabrata after 48 hours; type: functional; how it was run: as §1
[1] = Maximum plasma concentration was determined; type: ADME, organism-based
How it was run: (§2)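 Mice dosed iv at 5 mg/kg or orally at 20 mg/kg, n = 3; drug concentrations measured in plasma/serum over time to derive half-life, Cmax, total body clearance, steady-state volume and oral bioavailability.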

[2] = Volume of steady state concentration was determined; type: ADME, organism-based; conditions: in vivo; read-out: Vss; how it was run: as §2
[3] = Total body clearance was determined; type: ADME, organism-based; conditions: in vivo; how it was run: as §2
[4] = Half life period was measured upon intravenous administration (5 mg/kg); type: ADME, organism-based; conditions: in vivo; how it was run: as §2
[5] = Half life period was measured upon oral administration (20 mg/kg); type: ADME, organism-based; conditions: in vivo; how it was run: as §2
[6] = Oral bioavailability; type: ADME, organism-based; conditions: eutheria, in vivo; how it was run: as §2
[7] = Aspergillus fumigatus, 48 h, read-out: MIC
[8] = Lodderomyces parapsilosis, 48 h, read-out: MIC
[9] = Aspergillus flavus, 24 h, read-out: MIC
[10] = Nakaseomyces glabratus, 48 h, read-out: MIC

Row | SMILES | MIC (Aspergillus fumigatus; [7]) | MIC (Cryptococcus neoformans) | MIC (Candida parapsilosis; [8]) | MIC (Candida albicans) | MIC (Aspergillus flavus; [9]) | MIC (Nakaseomyces glabratus; [10]) | Cmax [1] | MIC (Aspergillus fumigatus) | Vd [2] | clearance [3] | half-life [4] | half-life [5] | MIC (Candida parapsilosis) | MIC (Aspergillus flavus) | bioavailability [6] | MIC (Nakaseomyces glabratus)
1 | CC(C)C1=CC2CC3(C=O)[C@@H]4CC[C@@H](C)[C@H]4CC2(CO[C@H]2CN(CC=C(Cl)Cl)[C@H](C)CO2)[C@]13C(=O)O | > 128 µg/mL | 16 µg/mL (≈ 29.6 µM) | 32 µg/mL (≈ 59.2 µM) | < 0.06 µg/mL | > 128 µg/mL | < 0.06 µg/mL | – | – | – | – | – | – | – | – | – | –
2 | CC(C)C1=CC2CC3(C=O)[C@@H]4CC[C@@H](C)[C@H]4CC2(CO[C@H]2CN(Cc4ccccc4Cl)[C@H](C)CO2)[C@]13C(=O)O | > 128 µg/mL | 4 µg/mL (≈ 7.19 µM) | > 128 µg/mL | < 0.06 µg/mL | > 128 µg/mL | 1 µg/mL (≈ 1.8 µM) | – | – | – | – | – | – | – | – | – | –
3 | CC(C)C1=CC2CC3(C=O)[C@@H]4CC[C@@H](C)[C@H]4CC2(CO[C@H]2CN(S(=O)(=O)C4CC4)[C@H](C)CO2)[C@]13C(=O)O | > 128 µg/mL | > 128 µg/mL | > 128 µg/mL | 32 µg/mL (≈ 59.7 µM) | > 128 µg/mL | 128 µg/mL (≈ 239 µM) | – | – | – | – | – | – | – | – | – | –
4 | COc1ccc(CN2C[C@H](OCC34C[C@@H]5[C@H](C)CC[C@H]5C5(C=O)CC3C=C(C(C)C)[C@@]45C(=O)O)OC[C@H]2C)cc1 | > 128 µg/mL | 0.5 µg/mL (≈ 0.906 µM) | 4 µg/mL (≈ 7.25 µM) | < 0.06 µg/mL | > 128 µg/mL | < 0.06 µg/mL | – | – | – | – | – | – | – | – | – | –
5 | CC(C)C1=CC2CC3(C=O)[C@@H]4CC[C@@H](C)[C@H]4CC2(CO[C@H]2CN(CC=C(F)F)[C@H](C)CO2)[C@]13C(=O)O | > 128 µg/mL | 64 µg/mL (≈ 126 µM) | 64 µg/mL (≈ 126 µM) | 0.125 µg/mL (≈ 0.246 µM) | > 128 µg/mL | 1 µg/mL (≈ 1.97 µM) | – | – | – | – | – | – | – | – | – | –
6 | CC(C)C1=CC2CC3(C=O)[C@@H]4CC[C@@H](C)[C@H]4CC2(CO[C@H]2CN(c4ccc(Cl)s4)[C@H](C)CO2)[C@]13C(=O)O | > 128 µg/mL | 2 µg/mL (≈ 3.65 µM) | > 128 µg/mL | < 0.06 µg/mL | > 128 µg/mL | 0.125 µg/mL (≈ 0.228 µM) | – | – | – | – | – | – | – | – | – | –
7 | CC(C)=CCN1C[C@H](OCC23C[C@@H]4[C@H](C)CC[C@H]4C4(C=O)CC2C=C(C(C)C)[C@@]34C(=O)O)OC[C@H]1C | > 128 µg/mL | > 128 µg/mL | > 128 µg/mL | 0.25 µg/mL (≈ 0.5 µM) | > 128 µg/mL | 8 µg/mL (≈ 16 µM) | – | – | – | – | – | – | – | – | – | –
8 | C=C(Cl)CN1C[C@H](OCC23C[C@@H]4[C@H](C)CC[C@H]4C4(C=O)CC2C=C(C(C)C)[C@@]34C(=O)O)OCC12CCCC2 | 8 µg/mL (≈ 14.6 µM) | < 0.008 µg/mL | 0.5 µg/mL (≈ 0.916 µM) | < 0.008 µg/mL | 0.125 µg/mL (≈ 0.229 µM) | 0.015 µg/mL (≈ 0.0275 µM) | – | – | – | – | – | – | – | – | – | –

The next lines start with the values.

Row | MIC (Aspergillus fumigatus; [7]) | MIC (Cryptococcus neoformans) | MIC (Candida parapsilosis; [8]) | MIC (Candida albicans) | MIC (Aspergillus flavus; [9]) | MIC (Nakaseomyces glabratus; [10]) | Cmax [1] | MIC (Aspergillus fumigatus) | Vd [2] | clearance [3] | half-life [4] | half-life [5] | MIC (Candida parapsilosis) | MIC (Aspergillus flavus) | bioavailability [6] | MIC (Nakaseomyces glabratus) | SMILES
9 | > 128 µg/mL | 1 µg/mL (≈ 1.92 µM) | > 128 µg/mL | 0.125 µg/mL (≈ 0.239 µM) | > 128 µg/mL | 2 µg/mL (≈ 3.83 µM) | – | – | – | – | – | – | – | – | – | – | C=C(Cl)CON1C[C@H](OCC23C[C@@H]4[C@H](C)CC[C@H]4C4(C=O)CC2C=C(C(C)C)[C@@]34C(=O)O)OC[C@H]1C
10 | > 128 µg/mL | 2 µg/mL (≈ 3.83 µM) | 128 µg/mL (≈ 245 µM) | 0.5 µg/mL (≈ 0.958 µM) | > 128 µg/mL | 1 µg/mL (≈ 1.92 µM) | – | – | – | – | – | – | – | – | – | – | C=C(Cl)CN1C[C@H](OCC23C[C@@H]4[C@H](C)CC[C@H]4C4(C=O)CC2C=C(C(C)C)[C@@]34C(=O)O)OC[C@H]1CO
11 | > 128 µg/mL | 0.125 µg/mL (≈ 0.257 µM) | 8 µg/mL (≈ 16.5 µM) | < 0.06 µg/mL | 8 µg/mL (≈ 16.5 µM) | 0.125 µg/mL (≈ 0.257 µM) | – | – | – | – | – | – | – | – | – | – | C=C(C)CN1C[C@H](OCC23C[C@@H]4[C@H](C)CC[C@H]4C4(C=O)CC2C=C(C(C)C)[C@@]34C(=O)O)OC[C@H]1C
12 | > 128 µg/mL | 128 µg/mL (≈ 271 µM) | 64 µg/mL (≈ 136 µM) | 0.125 µg/mL (≈ 0.265 µM) | > 128 µg/mL | 0.25 µg/mL (≈ 0.53 µM) | – | – | – | – | – | – | – | – | – | – | C=CCN1C[C@H](OCC23C[C@@H]4[C@H](C)CC[C@H]4C4(C=O)CC2C=C(C(C)C)[C@@]34C(=O)O)OC[C@H]1C
13 | 32 µg/mL (≈ 63.2 µM) | < 0.06 µg/mL | 1 µg/mL (≈ 1.98 µM) | < 0.06 µg/mL | 0.5 µg/mL (≈ 0.988 µM) | 0.125 µg/mL (≈ 0.247 µM) | 5950 ng/mL | 32 µg/mL (≈ 63.2 µM) | 7.1 L/kg | 95 mL/min/kg | 1.8 h | 2.1 h | 1 µg/mL (≈ 1.98 µM) | 0.5 µg/mL (≈ 0.988 µM) | 100% | 0.125 µg/mL (≈ 0.247 µM) | C=C(Cl)CN1C[C@H](OCC23C[C@@H]4[C@H](C)CC[C@H]4C4(C=O)CC2C=C(C(C)C)[C@@]34C(=O)O)OC[C@H]1C
